# ChEMBL document CHEMBL4033670, “Synthesis, characterization, molecular docking and in vitro antimalarial properties of new carboxamides bearing sulphonamide” (Eur J Med Chem, 2017)
# Experiments:
# Assay type in all cases: functional
# [1] = Antioxidant activity assessed as inhibition of DPPH radical generation at 3 mg/ml after 20 mins under dark condition by UV-Visible spectrophotometric analysis relative to control
# In short: (§1)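 Test compounds were made up in ethanol at 1.0, 2.0, 3.0, 4.0 and 5.0 mg/mL (solution concentrations before mixing). 1 mL of each was shaken with 4 mL of 0.1 mM ethanolic DPPH and kept in the dark at room temperature for 20 min. The decrease in A517 was read against an ethanol baseline. A DPPH blank had no compound. Scavenging % = [(Ac − As)/Ac] × 100.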
# Plasmodium falciparum = test: Antimalarial activity against ring stage chloroquine-resistant Plasmodium falciparum W2 preincubated for 48 hrs measured after 48 hrs in presence of 10% human serum by YOYO-1 dye-based FACS analysis
# In short: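 Sorbitol-synchronized ring-stage W2 parasites at 0.1% parasitemia grown 48 h in RPMI-1640 + 10% human serum under 3% O2/6% CO2/91% N2 with inhibitors (from 1000× DMSO stocks), no media change. Fixed 48 h in 1% formaldehyde/PBS pH 7.4 at room temperature. Stained with 1 nM YOYO-1 in 0.1% Triton X-100/PBS. Parasitemia read by flow cytometry.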
# [2] = Antioxidant activity assessed as inhibition of DPPH radical generation at 4 mg/ml after 20 mins under dark condition by UV-Visible spectrophotometric analysis relative to control; in short: as §1
# [3] = Antioxidant activity assessed as inhibition of DPPH radical generation at 2 mg/ml after 20 mins under dark condition by UV-Visible spectrophotometric analysis relative to control; in short: as §1
# [4] = Antioxidant activity assessed as inhibition of DPPH radical generation at 1 mg/ml after 20 mins under dark condition by UV-Visible spectrophotometric analysis relative to control; in short: as §1
# [5] = Antioxidant activity assessed as inhibition of DPPH radical generation at 5 mg/ml after 20 mins under dark condition by UV-Visible spectrophotometric analysis relative to control; in short: as §1
# [6] = Antioxidant activity assessed as DPPH radical scavenging activity after 20 mins under dark condition by UV-Visible spectrophotometric analysis; in short: as §1
# [7] = Antioxidant activity assessed as inhibition of DPPH radical generation at 0.04 mg/ml after 20 mins under dark condition by UV-Visible spectrophotometric analysis relative to control
# [8] = Antioxidant activity assessed as inhibition of DPPH radical generation at 0.01 mg/ml after 20 mins under dark condition by UV-Visible spectrophotometric analysis relative to control
# [9] = Antioxidant activity assessed as inhibition of DPPH radical generation at 0.05 mg/ml after 20 mins under dark condition by UV-Visible spectrophotometric analysis relative to control
# [10] = Antioxidant activity assessed as inhibition of DPPH radical generation at 0.03 mg/ml after 20 mins under dark condition by UV-Visible spectrophotometric analysis relative to control
# [11] = Antioxidant activity assessed as inhibition of DPPH radical generation at 0.02 mg/ml after 20 mins under dark condition by UV-Visible spectrophotometric analysis relative to control
Structure (SMILES),inhibition [1],MIC99 (Plasmodium falciparum),inhibition [2],inhibition [3],inhibition [4],inhibition [5],IC50 [6],inhibition [7],inhibition [8],inhibition [9],inhibition [10],inhibition [11]
CC(=O)c1ccc(NC(=O)C(C(C)C)N(C(=O)c2ccccc2)S(=O)(=O)c2ccc([N+](=O)[O-])cc2)cc1 (stereo unspecified),29.8%,1.57 µM,27.2%,29.8%,29.8%,27.4%,6.8 mM,,,,,
CC(=O)c1ccc(NC(=O)C(Cc2ccccc2)N(C(=O)c2ccccc2)S(=O)(=O)c2ccc(C)cc2)cc1 (stereo unspecified),39.6%,0.78 µM,48.5%,32.7%,25.4%,53.6%,7.6 mM,,,,,
CC(=O)c1ccc(NC(=O)C(CC(C)C)N(C(=O)c2ccccc2)S(=O)(=O)c2ccc([N+](=O)[O-])cc2)cc1 (stereo unspecified),62.3%,0.06 µM,71%,,45%,81.3%,8.4 mM,,,,,
CC(=O)c1ccc(NC(=O)C2CCCN2S(=O)(=O)c2ccc([N+](=O)[O-])cc2)cc1 (stereo unspecified),24.3%,6.74 µM,25.3%,23.5%,22.7%,25.6%,19 mM,,,,,
CC(=O)c1ccc(NC(=O)C2CC(O)CN2S(=O)(=O)c2ccccc2)cc1 (stereo unspecified),49.8%,0.16 µM,54.5%,57%,40.2%,58.7%,3.8 mM,,,,,
CC(=O)c1ccc(NC(=O)C2CCCN2S(=O)(=O)c2ccccc2)cc1 (stereo unspecified),29.1%,0.11 µM,33.4%,25.8%,22.8%,35.7%,69 mM,,,,,
CCC(C)C(C(=O)Nc1ccc(C(C)=O)cc1)N(C(=O)c1ccccc1)S(=O)(=O)c1ccc([N+](=O)[O-])cc1 (stereo unspecified),42.1%,0.2 µM,48.4%,31.7%,28.6%,53.2%,50 mM,,,,,
CC(=O)c1ccc(NC(=O)CN(C(=O)c2ccccc2)S(=O)(=O)c2ccccc2)cc1,40.7%,0.97 µM,40.9%,40.5%,40.5%,45.4%,32 mM,,,,,
CC(=O)c1ccc(NC(=O)C(C(C)C)N(C(=O)c2ccccc2)S(=O)(=O)c2ccc(C)cc2)cc1 (stereo unspecified),29.7%,2.82 µM,36.6%,22.7%,15.6%,42.7%,12 mM,,,,,
CC(=O)c1ccc(NC(=O)C(CC(C)C)N(C(=O)c2ccccc2)S(=O)(=O)c2ccccc2)cc1 (stereo unspecified),40.7%,0.26 µM,46.9%,54.2%,27.7%,52.2%,3.2 mM,,,,,
CCC(C)C(C(=O)Nc1ccc(C(C)=O)cc1)N(C(=O)c1ccccc1)S(=O)(=O)c1ccc(C)cc1 (stereo unspecified),33.4%,5.11 µM,41%,25.7%,18.6%,47.3%,10 mM,,,,,
CC(=O)c1ccc(NC(=O)C(Cc2c[nH]c3ccccc23)N(C(=O)c2ccccc2)S(=O)(=O)c2ccccc2)cc1 (stereo unspecified),47%,,54.1%,39.4%,31.7%,61.2%,51 mM,,,,,
C=C[C@H]1CN2CC[C@H]1C[C@H]2[C@H](O)c1ccnc2ccc(OC)cc12 [QUININE],,0.83 µM,,,,,,,,,,
CC(=O)c1ccc(NC(=O)C2CC(O)CN2S(=O)(=O)c2ccc([N+](=O)[O-])cc2)cc1 (stereo unspecified),58.7%,0.32 µM,60.1%,,43.2%,70.7%,7.1 mM,,,,,
CC(=O)c1ccc(NC(=O)C2CCCN2S(=O)(=O)c2ccc(C)cc2)cc1 (stereo unspecified),20.7%,1.45 µM,20.7%,20.7%,20.6%,20.7%,36 mM,,,,,
CC(=O)c1ccc(NC(=O)C(C(C)C)N(C(=O)c2ccccc2)S(=O)(=O)c2ccccc2)cc1 (stereo unspecified),47.5%,1.7 µM,52.2%,41.3%,32.1%,54.2%,13 mM,,,,,
CC(=O)c1ccc(NC(=O)CN(C(=O)c2ccccc2)S(=O)(=O)c2ccc([N+](=O)[O-])cc2)cc1,20.6%,0.18 µM,20.7%,20.6%,20.6%,20.7%,58 mM,,,,,
CC(=O)c1ccc(NC(=O)C(Cc2c[nH]c3ccccc23)N(C(=O)c2ccccc2)S(=O)(=O)c2ccc([N+](=O)[O-])cc2)cc1 (stereo unspecified),23.5%,,24%,22.9%,22.1%,24.3%,0.73 mM,,,,,
CC(=O)c1ccc(NC(=O)C(Cc2ccccc2)N(C(=O)c2ccccc2)S(=O)(=O)c2ccc([N+](=O)[O-])cc2)cc1 (stereo unspecified),34.5%,0.08 µM,40%,26.8%,19.3%,49.2%,39 mM,,,,,
CC(=O)c1ccc(NC(=O)C(CC(C)C)N(C(=O)c2ccccc2)S(=O)(=O)c2ccc(C)cc2)cc1 (stereo unspecified),63.1%,0.17 µM,67.2%,58.1%,54%,71.3%,11 mM,,,,,
CC(=O)c1ccc(NC(=O)CN(C(=O)c2ccccc2)S(=O)(=O)c2ccc(C)cc2)cc1,18.2%,0.72 µM,18.4%,18.1%,17.9%,18.7%,102 mM,,,,,
CC(=O)c1ccc(NC(=O)C(Cc2c[nH]c3ccccc23)N(C(=O)c2ccccc2)S(=O)(=O)c2ccc(C)cc2)cc1 (stereo unspecified),39.5%,,39.5%,58%,39.5%,39.5%,0.045 mM,,,,,
CC(=O)c1ccc(NC(=O)C2CC(O)CN2S(=O)(=O)c2ccc(C)cc2)cc1 (stereo unspecified),12.7%,2.27 µM,12.9%,12.5%,12.4%,13%,25 mM,,,,,
CCC(C)C(C(=O)Nc1ccc(C(C)=O)cc1)N(C(=O)c1ccccc1)S(=O)(=O)c1ccccc1 (stereo unspecified),14.2%,1.25 µM,15.5%,11.3%,9.71%,16.8%,8.6 mM,,,,,
O=C1O[C@H]([C@@H](O)CO)C(O)=C1O [ASCORBIC ACID],,,,,,,0.34 mM,30%,15%,40%,25%,20%
CC(=O)c1ccc(NC(=O)C(Cc2ccccc2)N(C(=O)c2ccccc2)S(=O)(=O)c2ccccc2)cc1 (stereo unspecified),7.21%,0.9 µM,9.28%,4.37%,2.18%,11%,11 mM,,,,,
CCN(CC)CCCC(C)Nc1ccnc2cc(Cl)ccc12 (stereo unspecified) [CHLOROQUINE],,0.06 µM,,,,,,,,,,
